A3A deaminase = APOBEC3A ssDNA deaminase inhibitors, primary screen, selectivity assay for APOBEC3G inhibitor project, biochemical, FAM/TAMRA oligo cleavage fluorescence; AID 493011, 2011; 330,000 tested, 0.41% active; recombinant A3A, FAM/TAMRA ssDNA deamination fluorescence; inhibition, % at 20 µM;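 active = at least 40% inhibition at 20 µM here, with at most 30% in a related deaminase screen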;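 note: plate controls were A3A with DMSO for no effect and wells lacking A3A enzyme for full effect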
CAL PDZ FP-1 = untagged CAL PDZ binding inhibitors, primary screen, biochemical, fluorescence polarization, HTS | Golgi-associated PDZ and coiled-coil motif-containing protein (Homo sapiens), Q9HD26 | purified CAL PDZ, TMR-peptide fluorescence polarization, 1 h | inhibition, % at 24.9 µM | 300,000 tested, 0.92% active;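 active = mean inhibition of at least 30% with at least half of replicates also reaching 30%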;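 note: 0% = DMSO neutral control and 100% = excess unlabeled competitor peptide PRC23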
A3G deaminase = APOBEC3G DNA deaminase inhibitors, primary screen, biochemical, fluorescence, single-stranded DNA substrate, uHTS; DNA dC->dU-editing enzyme APOBEC-3G (Homo sapiens), Q9HC16; recombinant A3G, ssDNA deamination FAM/TAMRA fluorescence; inhibition, % at 20 µM; 330,000 tested, 0.28% active;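 active = inhibition of at least 40% at 20 µM, with no more than 30% in the related APOBEC3A deaminase screen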;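 note: plate controls were DMSO wells with A3G for no effect and wells lacking A3G enzyme for full effect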
Target sequence (Q9HC16 whole entry, looked up): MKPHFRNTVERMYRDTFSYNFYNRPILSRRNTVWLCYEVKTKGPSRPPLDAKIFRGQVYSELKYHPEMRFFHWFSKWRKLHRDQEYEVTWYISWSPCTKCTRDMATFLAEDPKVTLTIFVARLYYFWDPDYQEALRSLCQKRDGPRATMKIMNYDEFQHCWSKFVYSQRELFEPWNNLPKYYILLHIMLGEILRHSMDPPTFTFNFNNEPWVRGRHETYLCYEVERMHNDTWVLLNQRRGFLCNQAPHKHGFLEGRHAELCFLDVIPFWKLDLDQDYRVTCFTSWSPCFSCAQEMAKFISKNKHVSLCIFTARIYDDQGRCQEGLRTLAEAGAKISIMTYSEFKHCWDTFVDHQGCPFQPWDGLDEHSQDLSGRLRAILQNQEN
CAL PDZ FP-2 = CAL PDZ peptide-binding inhibitors, primary screen, biochemical, fluorescence polarization, Cer-tagged CAL PDZ, HTS; purified CAL PDZ, TMR-peptide fluorescence polarization, 1 h; inhibition, % at 20 µM; AID 504414, 2011; Golgi-associated PDZ and coiled-coil motif-containing protein (Homo sapiens), Q9HD26; 330,000 tested, 0.02% active;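 active = highest replicate inhibition of at least 40%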;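 note: plate controls were DMSO neutral control wells for no effect and unlabeled competitor peptide control wells for full effect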
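Assay system – tagged CAL PDZ protein CerCALP, purified · Timing – 1 h at RT · Compound – single point, 20 µM · Measured by – fluorescence polarization from S- and P-plane intensities, G-factor corrected · Evaluation – inhibition from polarization loss · Probe or stimulus – TMR reporter peptide T*-PRC34 · Buffer or medium – pH 7.4 phosphate-saline buffer, reducing agent, detergent, IgG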
Keap1 Nrf2 FP = Keap1-Nrf2 protein-protein interaction inhibitors, primary screen, biochemical, fluorescence polarization, single point; Kelch-like ECH-associated protein 1 (Homo sapiens), Q14145; Keap1 Kelch-Nrf2 peptide fluorescence polarization, 1536-well; inhibition, % at 9.4 µM; 340,000 tested, 0.15% active; AID 504523, 2011; in the data active = inhibition above about 12%;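 note: human Keap1 Kelch domain with fluorescein labeled Nrf2 9mer peptide probe; 0% = neutral control wells and 100% = peptide positive control; higher means more block of Keap1 binding to Nrf2 peptide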
LANA DNA inh = inhibitors of KSHV C-LANA binding to DNA, primary screen, biochemical, fluorescence polarization, FAM-LBS DNA, MBP-C-LANA, single point. Kaposi's sarcoma herpesvirus LANA C-terminal domain (residues 932-1162) DNA binding. 340,000 tested, 0.078% active. inhibition, % at 9 µM;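 active = highest replicate inhibition at or above 60% at 9 µM, even if other replicates fall short; inactive = all replicates below 60% inhibition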;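 note: 0% = neutral control wells and 100% = 4 µM acridine orange control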
A3G conf = APOBEC3G deaminase inhibitor retest, confirmation, biochemical, fluorescence, single-stranded DNA substrate, single concentration | shares compounds with A3G deaminase | recombinant A3G ssDNA deaminase, UDG/FAM-TAMRA fluorescence | inhibition, % at 20 µM | 890 tested, 72% active | AID 493152, 2011;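 active = inhibition reaching a set limit in any replicate at 20 µM, the limit being 80% of the first screen's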
UDG ctr A3G = E. coli UDG inhibitors, confirmation, counter-screen for APOBEC3G inhibitor project, biochemical, single concentration, fluorescence, FAM/TAMRA oligo; UDG counterscreen; inhibition, % at 20 µM; shares compounds with A3G deaminase; 710 tested, under 10 active;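 active = compounds giving 40% or more inhibition at 20 µM in any one of the three replicates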;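 note: plate controls were DMSO wells with UDG and oligo for no effect and DMSO wells lacking both for full effect; inhibitors lower the FAM signal released by uracil excision and alkaline cleavage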
* marks the source's active call; other numbers are inactive results. Shown are actives, neighbours in structure and some others; about 1.7% of the full set was active somewhere.

How did CCOc1cc(/C=C/c2cccc[n+]2C)ccc1O do in these assays?
A3A deaminase: 81; CAL PDZ FP-1: 3; A3G deaminase: 32; CAL PDZ FP-2: -1; Keap1 Nrf2 FP: -2; LANA DNA inh: 1

Results for O=C(NCCCN1CCOCC1)c1ccc(Sc2cccc(Cl)c2)c([N+](=O)[O-])c1 ?
A3A deaminase: -1; CAL PDZ FP-1: -2; A3G deaminase: -5; CAL PDZ FP-2: 1; Keap1 Nrf2 FP: 3; LANA DNA inh: -3

Results for CCOc1ccc(NC(=O)Cn2sc3nc(C)cc(C)c3c2=O)cc1 ?
A3A deaminase: -1; CAL PDZ FP-1: -3; A3G deaminase: 80*; CAL PDZ FP-2: -3; Keap1 Nrf2 FP: -6; LANA DNA inh: 2; A3G conf: 49*; UDG ctr A3G: -3

How did Cc1ccc(NNS(=O)(=O)c2ccc(C)cc2)cc1 do in these assays?
A3A deaminase: -2; CAL PDZ FP-1: -1; A3G deaminase: 69*; CAL PDZ FP-2: -1; Keap1 Nrf2 FP: -4; LANA DNA inh: 0; A3G conf: 65*; UDG ctr A3G: -3

Results for O=C(NN1CCOCC1)c1ccccc1Br ?
A3A deaminase: -7; CAL PDZ FP-1: -1; A3G deaminase: -9; CAL PDZ FP-2: 0; Keap1 Nrf2 FP: -4; LANA DNA inh: -1

What do the screens show for `O=C(CN1C(=O)C2C3C=CC(C3)C2C1=O)OCC(=O)c1ccccc1` (centres undefined)?
A3A deaminase: -2; CAL PDZ FP-1: -2; A3G deaminase: -6; CAL PDZ FP-2: -2; Keap1 Nrf2 FP: -2; LANA DNA inh: -3

What do the screens show for `S=C(Nc1ccc(Br)cc1Cl)NN1CCOCC1`?
A3A deaminase: 1; CAL PDZ FP-1: 7; A3G deaminase: 61*; CAL PDZ FP-2: 0; Keap1 Nrf2 FP: 2; LANA DNA inh: -2; A3G conf: 3

What do the screens show for `O=[N+]([O-])c1cccc(/C=N/n2c(COc3ccccc3)n[nH]c2=S)c1`?
A3A deaminase: 0; CAL PDZ FP-1: 0; A3G deaminase: 59*; CAL PDZ FP-2: -1; Keap1 Nrf2 FP: -2; LANA DNA inh: 1; A3G conf: 73*; UDG ctr A3G: -3

Results for CCOC(=O)c1ccc(S(=O)(=O)Nc2cc(S(=O)(=O)N3CCOCC3)ccc2O)cc1 ?
A3A deaminase: 1; CAL PDZ FP-1: 6; A3G deaminase: 52*; CAL PDZ FP-2: -1; Keap1 Nrf2 FP: -2; LANA DNA inh: -2; A3G conf: 27*; UDG ctr A3G: -4

How did O=C(O)C1C=Cc2ccccc2N1C(=O)c1ccccc1 (centres undefined) (tested in a mixture with another compound) do in these assays?
CAL PDZ FP-1: -2; CAL PDZ FP-2: 1; Keap1 Nrf2 FP: -3; LANA DNA inh: 1

Bioassay records (PubChem BioAssay)
